Measured values from ChEMBL document CHEMBL1123609, “Synthesis, conformational considerations, and estrogen receptor binding of diastereoisomers and enantiomers of 1-[4-[2-(dimethylamino)ethoxy]phenyl]-1,2-diphenylbutane (dihydrotamoxifen)” (1987).

Tests used:
[1] = system: MCF7; experiment: Effect on the MCF-7 cell growth at 10e-6 M; type: functional, Homo sapiens
Outline: (§1)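 MCF-7 cells seeded at 5000 cells/mL; compounds added after 24 h, final 10^-8, 10^-7 and 10^-6 M, alone or with 10^-8 M estradiol. After 5 days of culture, monolayer fixed in 90% ethanol and stained with hematoxylin; absorbance read at 540 nm as a measure of cell number. Mean of four separate cultures, expressed as percentage of control.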

[2] = system: MCF7; experiment: Effect on the MCF-7 cell proliferation at 10e-8 M; type: functional, Homo sapiens; outline: as §1
[3] = system: MCF7; experiment: Effect on the MCF-7 cell proliferation at 10e-7 M; type: functional, Homo sapiens; outline: as §1
[4] = biological target: Estrogen receptor (Homo sapiens) (UniProt Q92731+P03372); experiment: Relative binding affinity for estrogen receptor of MCF-7 cells; type: cell-based; details: MCF7
Outline: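 Whole MCF-7 cells incubated 50 min at 37 °C with 10^-9 M [3H]estradiol, without or with test compound or unlabeled estradiol reference (10^-10 to 10^-6 M). Bound material extracted with EtOH and receptor-bound [3H]estradiol measured. RBA calculated as in the calf uterine cytosol competition assay.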

Compound | Activity [1] | Activity [2] | Activity [3] | Relative binding affinity [4]
CC/C(=C(\c1ccccc1)c1ccc(O)cc1)c1ccccc1.C[C@]12CC[C@@H]3c4ccc(O)cc4CC[C@H]3[C@@H]1CC[C@@H]2O | 0.108 | 0.229 | 0.138 | 
CC/C(=C(/c1ccccc1)c1ccc(O)cc1)c1ccccc1.C[C@]12CC[C@@H]3c4ccc(O)cc4CC[C@H]3[C@@H]1CC[C@H]2O | 0.41 | 0.696 | 0.607 | 
CC/C(=C(\c1ccccc1)c1ccc(O)cc1)c1ccccc1 | 0.131 | 0.121 | 0.12 | 
CC/C(=C(/c1ccccc1)c1ccc(O)cc1)c1ccccc1 | 0.428 | 0.557 | 0.486 | 
CC[C@H](c1ccccc1)[C@@H](c1ccccc1)c1ccc(OCCN(C)C)cc1 |  |  |  | 0.04
CC[C@@H](c1ccccc1)[C@H](c1ccccc1)c1ccc(OCCN(C)C)cc1 |  |  |  | 0.02
